Among the data in ChEMBL document CHEMBL4145616, “Phytochemical Study of Salvia leriifolia Roots: Rearranged Abietane Diterpenoids with Antiprotozoal Activity” (J Nat Prod, 2018) are IC50 and selectivity ratio values, retold here.

Structures are written as SMILES.

Data set [1] has as its system Plasmodium falciparum. In words: Antiplasmodial activity against drug-sensitive erythrocyte stage of Plasmodium falciparum NF54 assessed as reduction in [3H]-hypoxanthine incorporation pretreated for 48 hrs followed by [3H]-hypoxanthine addition measured after 24 hrs by liquid scintillation counting method. The data set is classed as functional, organism-based. A digest of the protocol:
(§1)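 IC50 values are the average of three independent assays.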

Data set [2] concerns Trypanosoma brucei rhodesiense. In words: Antitrypanosomal activity against Trypanosoma brucei rhodesiense STIB900 bloodstream forms after 70 hrs by Alamar blue assay. The class given is functional, organism-based. To be noted: STIB900, 70 h. A digest of the protocol: as §1
Background: Resazurin is reduced to fluorescent resorufin, in cell work by metabolically active cells.

Data set [3] has as its system Trypanosoma cruzi. Description: Antiprotozoal activity against trypomastigote form of Trypanosoma cruzi Tulahuen C2C4 infected in rat L6 cells after 96 hrs by CPRG/Nonidet-based photometric method. To be noted: Tulahuen C2C4, L6, 96 h. The data set is classed as functional, organism-based.
The subject of data set [4] is Leishmania donovani. Description: Antileishmanial activity against Leishmania donovani MHOM/ET/67/L82 axenic amastigotes after 70 hrs by alamar blue staining based fluorescence assay. The data set is classed as functional, organism-based. To be noted: MHOM/ET/67/L82, 70 h. Put shortly:
as §1

The test system of data set [5] is L6. In words: Cytotoxicity against rat L6 cells after 70 hrs by alamar blue assay. The class given is cell-based. To be noted: L6, 70 h. Put shortly:
as §1

Data set [6] is described as follows: Selectivity index, ratio of IC50 for rat L6 cells to IC50 for drug-sensitive erythrocyte stage of Plasmodium falciparum NF54. The class given is toxicity. To be noted: read-out: Ratio IC50.
Data set [7] in a line: Selectivity index, ratio of IC50 for rat L6 cells to IC50 for Trypanosoma brucei rhodesiense STIB900 bloodstream forms. The data set is classed as toxicity. To be noted: read-out: Ratio IC50.
Data set [8] in a line: Selectivity index, ratio of IC50 for rat L6 cells to IC50 for trypomastigote form of Trypanosoma cruzi Tulahuen C2C4 infected in rat L6 cells. To be noted: read-out: Ratio IC50. The data set is classed as toxicity, cell-based.
The nature of data set [9]: Selectivity index, ratio of IC50 for rat L6 cells to IC50 for Leishmania donovani MHOM/ET/67/L82 axenic amastigotes. The class given is toxicity. To be noted: read-out: Ratio IC50.

Consider `CC(C)[C@H]1C(=O)C2=C(C1=O)[C@@]1(C)CCCC(C)(C)[C@@H]1CC2=O`, for which the IC50 in data set [1] is 3.6 µM; in data set [2], 1 µM; in data set [3] it was 4.6 µM; in data set [4], 1 µM; in data set [5], 2.6 µM. The selectivity ratio in [6] came to 0.7; in data set [7], 2.6; in data set [8], 0.6; in [9] it was 2.6.
Take `CC(C)c1cc(CC[C@@H]2C(=O)CCCC2(C)C)c(O)cc1O`: the IC50 in [1] stood at 0.4 µM; in data set [2], 19.7 µM; in [3], 27.6 µM; in data set [5], 33.6 µM. The selectivity ratio in data set [6] worked out at 84; in [7] it was 1.7; in [8] it was 1.2.
In turn, `CCCCCCCCCCCCCCCCOP(=O)([O-])OCC[N+](C)(C)C` [MILTEFOSINE] returned an IC50 in data set [4] of 0.12 µM.

Broadly, the IC50 is the concentration needed to halve the response being measured.
